The source made the active and inactive calls.
How the values were obtained:
OVCAR-3 = experiment: Induction of apoptosis in human OVCAR-3 cells assessed as increase cleaved PARP expression at 5 to 10 nM incubated for 48 hrs by immunoblot analysis; format: functional, cell-based; details: dose 5-10 nM
Outline: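 OVCAR-3 cells were grown in DMEM with 20% FBS and 0.01 μg/mL insulin. They were treated for 48 h at 0, 0.25, 2.5, 5 and 10 nM. Lysates were made in SDS–urea, sonicated and run on SDS-PAGE, then transferred to nitrocellulose. Blots were probed with anti-PARP (1:1000; full-length and cleaved) and anti-actin loading control (1:10,000), with HRP/ECL detection.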

SK-OV-3 [1] = experiment: Induction of ferroptosis-mediated antitumor activity against human SK-OV-3 cells xenografted in BALB/C nu/nu mouse assessed as increase in lactic acid level in tumor at 25 mg/kg, ip administered every 2 days for 40 days by biochemical analysis; format: functional, organism-based; details: time 40.0 day
Outline: (§1)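 U-87 MG or SKOV-3 sc xenografts (1 × 10^8 cells/mL) in female BALB/c nu/nu mice, 4 per group. Given 25 mg/kg ip in 100 μL every 2 days, or saline. Tumors harvested on day 40 and assayed for LPO, MDA, lactic acid, total glutathione (GSH + GSSG), ATP and Fe2+.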

SK-OV-3 [2] = experiment: Antitumor activity against human SK-OV-3 cells xenografted in BALB/C nu/nu mouse assessed as reduction in tumor growth at 25 mg/kg, ip administered every 2 days for 40 days; format: functional, organism-based; details: time 40.0 day
Outline: (§2)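 Female BALB/c nu/nu mice, 10 weeks old, 4 per group. Received subcutaneous U-87 MG or SKOV-3 cells (1 × 10^8 cells/mL, harvested in log phase). Dosed ip with 100 μL at 25 mg/kg every 2 days; controls got 100 μL saline on the same schedule. Sacrificed at 40 days; tumors weighed, volume = ab²/2. Tumor sections (6 μm, paraffin) stained by immunofluorescence for Ki67 or CD31 with Alexa Fluor 488 secondary.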

Mus musculus [3] = experiment: Upregulation of Sat1 mRNA expression in tumor of BALB/C nu/nu mouse xenografted with human SK-OV-3 cells at 25 mg/kg, ip administered every 2 days for 40 days by qPCR analysis; format: functional, organism-based; details: time 40.0 day
Outline: (§3)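 Female BALB/c nu/nu mice, 10 weeks old, 4 per group. Inoculated s.c. with 1 × 10^8 cells/mL of log-phase U-87 MG or SKOV-3 cells. Dosed i.p. with 100 μL at 25 mg/kg every 2 days; controls got 100 μL saline. Tumors harvested on day 40. RNA extracted from about 20 mg of tissue. qPCR panel of 69 genes, 40 cycles (94 °C 20 s, 60 °C 34 s). Analysed by 2–ΔΔCt; fold ≥1.5 taken as increased.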

Mus musculus [4] = experiment: Upregulation of TFRC mRNA expression in tumor of BALB/C nu/nu mouse xenografted with human U-87 MG cells at 25 mg/kg, ip administered every 2 days for 40 days by qPCR analysis; format: functional, organism-based; details: time 40.0 day; outline: as §3
SK-OV-3 [5] = experiment: Induction of ferroptosis-mediated antitumor activity against human SK-OV-3 cells xenografted in BALB/C nu/nu mouse assessed as reduction in total glutathione level in tumor at 25 mg/kg, ip administered every 2 days for 40 days by biochemical analysis; format: functional, organism-based; details: time 40.0 day; outline: as §1
Mus musculus [6] = experiment: Upregulation of FTL mRNA expression in tumor of BALB/C nu/nu mouse xenografted with human U-87 MG cells at 25 mg/kg, ip administered every 2 days for 40 days by qPCR analysis; format: functional, organism-based; details: time 40.0 day
Outline: (§4)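 Female BALB/c nu/nu mice bearing sc U-87 MG or SKOV-3 xenografts were dosed ip at 25 mg/kg (100 μL) every 2 days, or given saline, and tumors were taken at day 40. RNA was extracted from about 20 mg of tissue. qPCR ran 40 cycles (95 °C 15 min; 94 °C 20 s; 60 °C 34 s) on a 69-gene panel. Fold change was by 2^–ΔΔCt, with ≥1.5 counted as increased.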

Mus musculus [7] = experiment: Upregulation of FTH1 mRNA expression in tumor of BALB/C nu/nu mouse xenografted with human SK-OV-3 cells at 25 mg/kg, ip administered every 2 days for 40 days by qPCR analysis; format: functional, organism-based; details: time 40.0 day; outline: as §4
SK-OV-3 [8] = experiment: Antitumor activity against human SK-OV-3 cells xenografted in BALB/C nu/nu mouse assessed as reduction in Ki67 expression in tumor at 25 mg/kg, ip administered every 2 days for 40 days by immunofluoresence staining based assay; format: functional, organism-based; details: time 40.0 day; outline: as §2
Mus musculus [9] = experiment: Upregulation of Hspb5 mRNA expression in tumor of BALB/C nu/nu mouse xenografted with human SK-OV-3 cells at 25 mg/kg, ip administered every 2 days for 40 days by qPCR analysis; format: functional, organism-based; details: time 40.0 day; outline: as §3
SK-OV-3 [10] = experiment: Induction of ferroptosis-mediated antitumor activity against human SK-OV-3 cells xenografted in BALB/C nu/nu mouse assessed as increase in Fe2+ level in tumor at 25 mg/kg, ip administered every 2 days for 40 days; format: functional, organism-based; details: time 40.0 day; outline: as §1
U-87MG ATCC = experiment: Antitumor activity against human U-87 MG cells xenografted in BALB/C nu/nu mouse assessed as reduction in tumor growth at 25 mg/kg, ip administered every 2 days for 40 days; format: functional, organism-based; details: time 40.0 day; outline: as §2
Mus musculus [11] = experiment: Upregulation of ENDOG mRNA expression in tumor of BALB/C nu/nu mouse xenografted with human U-87 MG cells at 25 mg/kg, ip administered every 2 days for 40 days by qPCR analysis; format: functional, organism-based; details: time 40.0 day; outline: as §4

Measured: Activity

COc1cc(C(=O)c2cn(-c3ncccn3)cc2-c2ccco2)cc(OC)c1OC
active: all assays above

From ChEMBL document CHEMBL5236592, “Induction of Ferroptosis in Glioblastoma and Ovarian Cancers by a New Pyrrole Tubulin Assembly Inhibitor” (J Med Chem, 2022)
